In paper PMC5034689 (Molecular Metabolism, 2016):

Assays:
[1] = biological target: T1, Recombinant human IP6K1 (Homo sapiens, UniProt Q92551); test: IP6K1 activity assay in vitro, SDS-PAGE assay; assay type: biochemical; conditions: TNP 1 μM
How it was run: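 Recombinant human IP6K1 (100 ng, purified from E. coli) was incubated in 20 mM Tris pH 7.4 with 5 mM MgCl2, 5 nmol IP6, 1 mM ATP and 1 mM DTT. DMSO or 1 μM test compound was added. IP6 conversion to 5-IP7 was resolved and read by SDS-PAGE.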

[2] = test system: cortical neurons; conditions: cited from earlier work
[3] = test system: 3T3L1 adipocytes; test: Glycerol assay for lipolysis in adipocytes; assay type: cell-based; conditions: TNP 1 μM, isoproterenol 10 μM
How it was run: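 3T3-L1 preadipocytes were differentiated for 7 days. Adipocytes were pretreated 4 h with DMSO or 1 μM test compound in DMEM with 0.5% fatty-acid-free BSA. Medium was then replaced, with or without isoproterenol (10 μM), and compound was kept on throughout. Glycerol released into the medium was measured with a commercial kit.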

[4] = test system: lean/CD-fed mice; test: Single dose of TNP in chow; assay type: in vivo; conditions: single dose 20 mg/kg BW
How it was run: (§1)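 Chow-fed lean or DIO mice (n = 4/group) received one 20 mg/kg injection, were fasted 5 h, then given GTT (glucose 2 g/kg i.p., tail-vein glucometer from time 0). Mice were then sacrificed for tissues and cardiac-puncture serum. Insulin was measured by ultra-sensitive ELISA and TAG by a metabolic core. Akt S473 was immunoblotted (T308 also in IWAT), with densitometry n = 3.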

[5] = test system: human promyelocytic leukemia (HL60) cells; conditions: cited from earlier work
[6] = biological target: CYP3A4 (Homo sapiens, UniProt P08684); test: CYP450 inhibition in human hepatic microsomes, CYP3A4; assay type: in vitro ADME; conditions: liver microsomes, probe midazolam (hydroxylation to 1′-hydroxymidazolam)
[7] = test system: chow-fed male mice; test: Long-term TNP treatment on fertility of chow-fed male mice; assay type: in vivo; conditions: 10 mg/kg BW daily for 15 weeks, chow-fed WT
How it was run: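 Six-week-old chow-fed male mice were injected daily with 10 mg/kg test compound for 4 weeks. They were then used for breeding while injections continued another 11 weeks (15 weeks total). Each male took part in 4 rounds of harem breeding, the last after 14 weeks of treatment.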

[8] = test system: DIO WT mice; test: Long-term TNP for reversal of DIO in WT mice; assay type: in vivo
How it was run: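 Inbred IP6K1-KO mice (seventh generation) and WT littermates, n = 4/group, received HFD for 8 weeks, then daily injections (10 mg/kg) with continued HFD for 10 weeks. GTT was done at week 5: 5 h fast, glucose 2 g/kg i.p., tail-vein glucometer readings including time 0. After 10 weeks, fat, lean and fluid masses were measured by LF-NMR, and mice were sacrificed after a 5 h fast.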

[9] = biological target: T1, Recombinant human IP6K1; test: IP6K1 activity assay in vitro, radiochemical assay; assay type: biochemical; conditions: TNP 1 μM
How it was run: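 Recombinant human IP6K1 (100 ng) was incubated 1 h in 20 mM Tris pH 7.4 with 5 mM MgCl2, 2 nmol IP6, [3H]IP6 (130 nCi), 1 mM ATP and 1 mM DTT, plus DMSO or 1 μM test compound. 5-IP7 was resolved by HPLC, with activity expressed relative to DMSO (100%). Run in triplicate.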

[10] = Plasma protein binding, equilibrium dialysis, summary over species; assay type: in vitro ADME; conditions: human, mouse, rat
How it was run: (§2)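 Binding was measured by rapid equilibrium dialysis in triplicate, starting at 1 μM drug in the plasma chamber against PBS. Plates were shaken 6 h at 37 °C. Samples were matrix-matched to 1:1 plasma:PBS and quantified by LC-MS/MS. Fraction bound = ([plasma] − [PBS])/[plasma].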

[11] = test system: 71 unrelated kinases; conditions: cited from earlier work
[12] = test system: DIO mice; test: Long-term TNP treatment of DIO mice at thermoneutral temperature; assay type: in vivo
How it was run: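 Following the initial phase, vehicle or test compound was injected for another 8 weeks, n = 6/group. Body weight was recorded weekly. ITT was done at week 4: 5 h fast, human insulin 0.75 U/kg i.p., tail-vein glucometer. At 8 weeks, mice were sacrificed after a 5 h fast. Cardiac-puncture serum was assayed for cholesterol and HDL by a metabolic core.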

[13] = Plasma and tissue availability after a single intraperitoneal TNP injection; assay type: in vivo, mice
How it was run: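 Chow-fed mice received a single i.p. injection (20 mg/kg) in DMSO:Tween 80:water (1:1:8). Plasma levels were followed 1–6 h after dosing. Liver, skeletal muscle, white and brown adipose tissue and brain were collected 6 h after dosing to measure tissue concentrations.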

[14] = test system: DIO mice; test: Single dose of TNP in DIO mice; assay type: in vivo
How it was run: as §1

[15] = test system: MIN6 cells; conditions: cited from earlier work
[16] = test system: HFD-fed mice; test: Long-term TNP for protection against DIO; assay type: in vivo, C57BL6 mice
How it was run: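 Male C57BL6 mice, chow-fed to 2 months of age, started HFD together with daily injections (10 mg/kg; vehicle DMSO:Tween 80:water 1:1:8) for 10 weeks, n = 6/group, 23 °C. Body weight was recorded weekly. In week 5, CLAMS ran 36 h acclimatization then 48 h of VO2, VCO2 and locomotor recording. RER = VCO2/VO2, and EE was normalized to lean mass. Week-7 food intake was measured by BioDAQ (2 days acclimatization, 4 days recorded).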

[17] = Plasma protein binding, equilibrium dialysis, human; assay type: in vitro ADME
How it was run: as §2

[18] = 10 mg/kg BW daily, 10 weeks, WT
[19] = 10 mg/kg BW daily, 10 weeks, WT, vs vehicle
[20] = after 5 weeks of TNP treatment, WT
[21] = 10 mg/kg BW daily, 5th week, CLAMS

T1 sequence (Q92551 whole entry): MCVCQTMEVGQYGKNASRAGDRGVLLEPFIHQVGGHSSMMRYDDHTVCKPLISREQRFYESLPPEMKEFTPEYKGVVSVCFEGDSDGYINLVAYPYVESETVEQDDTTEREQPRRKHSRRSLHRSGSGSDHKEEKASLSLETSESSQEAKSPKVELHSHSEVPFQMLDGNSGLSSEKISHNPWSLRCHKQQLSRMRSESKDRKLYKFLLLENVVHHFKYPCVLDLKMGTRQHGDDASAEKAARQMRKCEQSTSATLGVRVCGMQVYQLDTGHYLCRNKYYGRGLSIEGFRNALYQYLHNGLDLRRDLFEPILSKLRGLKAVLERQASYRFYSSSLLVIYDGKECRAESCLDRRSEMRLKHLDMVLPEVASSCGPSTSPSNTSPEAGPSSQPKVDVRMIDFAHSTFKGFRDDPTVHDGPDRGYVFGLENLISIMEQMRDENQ
Chain of CYP3A4 (P08684 whole entry): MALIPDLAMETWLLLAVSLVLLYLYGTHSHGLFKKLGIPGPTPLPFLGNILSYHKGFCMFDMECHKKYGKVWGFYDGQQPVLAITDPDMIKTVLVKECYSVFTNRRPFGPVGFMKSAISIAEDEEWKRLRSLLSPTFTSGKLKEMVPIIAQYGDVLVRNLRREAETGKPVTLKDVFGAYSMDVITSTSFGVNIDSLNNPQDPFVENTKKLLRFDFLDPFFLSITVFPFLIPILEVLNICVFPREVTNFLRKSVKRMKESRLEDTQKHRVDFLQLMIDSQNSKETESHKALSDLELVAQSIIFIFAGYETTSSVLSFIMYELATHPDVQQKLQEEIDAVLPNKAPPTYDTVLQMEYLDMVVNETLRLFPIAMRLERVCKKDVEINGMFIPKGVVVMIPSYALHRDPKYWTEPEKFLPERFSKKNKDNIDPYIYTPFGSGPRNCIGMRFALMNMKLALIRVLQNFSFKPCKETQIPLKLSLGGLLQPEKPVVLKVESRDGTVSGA

O=[N+]([O-])c1ccc(CNc2nc(NCc3cccc(C(F)(F)F)c3)nc3[nH]cnc23)cc1 [TNP, N6-(4-nitrobenzyl)-N2-(3-(trifluoromethyl)benzyl)-9H-purine-2,6-diamine]
IP6K1 activity [1]: inhibits IP6K1 activity
Cytosolic Zn2+ levels [2]: slightly elevates
Basal or isoproterenol induced lipolysis (glycerol release) [3]: does not influence
Akt phosphorylation at S473 in liver and EWAT [4]: does not alter
Glucose disposal (GTT) [4]: does not influence
Ca2+ levels [5]: slightly elevates
inhibition at 10 μM [6]: 98%
Sterility of males [7]: do not display sterility
Testis morphology ([8]; 10 mg/kg BW daily, 10 weeks, DIO mice): unaltered
Serum insulin level ([8]; 10 mg/kg BW daily, 10 weeks, HFD-fed WT): reduces serum insulin level
Serum cholesterol level [8, 18]: reduces serum cholesterol level
UCP1 expression [8, 18]: enhances UCP1 expression
Liver weight [8, 19]: substantially less
Total fat mass (QNMR) [8, 19]: significantly less
Histological morphology and weight of heart and kidney ([8]; 10 mg/kg BW daily, 10 weeks, vs vehicle): similar
Reduction in body weight vs vehicle ([8]; 10 mg/kg BW daily, after 10-week of treatment, WT): ~10 g
Body weight ([8]; 10 mg/kg BW daily, after 10 weeks of injection, DIO WT): 36.9 g
Fasting blood glucose [8, 20]: reduces fasting blood glucose
Glucose disposal (GTT) [8, 20]: enhances glucose disposal
CA1 neuronal density ([8]; long-term TNP treatment, WT and IP6K1-KO mice, stereological analysis): did not significantly alter
IP6K1 catalytic activity [9]: blocks the catalytic activity of IP6K1
fraction unbound at 6 h, 1 μM [10]: 0.07 to 0.1
Effect on 71 unrelated kinases [11]: does not influence
Glucose disposal following exogenous insulin treatment (ITT) ([12]; 30 °C, after 4-weeks of TNP injection): significantly improved
Average decrease in body weight ([12]; 30 °C, after 8-weeks of injection): ~0.7 g
Serum levels of total cholesterol and HDL ([12]; thermoneutral temperature): unaltered at thermoneutral temperature
Crossing of the BBB ([13]; mice): does not efficiently cross the BBB
half-life ([13]; mouse, plasma, ip, 20 mg/kg): ~6 h
TNP concentration in plasma ([13]; single dose 20 mg/kg i.p., chow fed mice, 1–6 h post-treatment): 5 to 10 µM
Blood glucose level ([14]; single dose 20 mg/kg BW): significantly reduces
Glucose tolerance (GTT) ([14]; single dose 20 mg/kg BW): significantly improves
HFD induced increase in serum insulin ([14]; single dose 20 mg/kg BW): slightly reduces
Serum TAG level ([14]; single dose 20 mg/kg BW): does not influence
Serum cholesterol, HDL, and LDL levels ([14]; single dose 20 mg/kg BW): slightly reduces
Increase in Akt S473 phosphorylation in IWAT, soleus muscle and liver ([14]; single injection 20 mg/kg BW, phospho S473/total Akt, ImageJ): 2–3 fold
Insulin secretion [15]: reduces insulin secretion
Lean mass ([16]; 10 mg/kg BW daily): unaltered
Average RER [16, 21]: unaltered
Average activity [16, 21]: unaltered
Energy expenditure (EE) [16, 21]: higher EE especially during nighttime
VO2 consumption [16, 21]: higher VO2 consumption
Daily energy intake ([16]; 10 mg/kg BW daily, 7th week, vs vehicle): similar
Glucose disposal following glucose (GTT) and insulin injections (ITT) ([16]; 10 mg/kg BW daily, 8th and 9th week): efficient glucose disposals
Body weight gain ([16]; 10 mg/kg BW daily, after 10 weeks (injection stopped)): 2.9 g
Body weight ([16]; 10 mg/kg BW daily, after 10 weeks of HFD and TNP): 27.8 g
Glucose disposal following glucose injection (GTT) ([16]; 2 weeks after TNP withdrawal): efficient glucose disposal
Body weight gain ([16]; 18-week, eight weeks after TNP withdrawal): 19.3 g
Body weight ([16]; 18-week, eight weeks after TNP withdrawal, HFD continued): 44.3 g
Glucose tolerance (GTT) ([16]; four weeks after TNP withdrawal): become glucose intolerant
Body weight ([16]; onset of the experiment (before treatment)): 24.9 g
Weight gain during the withdrawal period ([16]; weeks 10 to 18, TNP-withdrawn mice): 16.4 g
fraction unbound at 6 h, 1 μM [17]: 0.083
